From ChEMBL document CHEMBL1140206 (J Med Chem, 2008)
pEC50, pKi: −log10 of the molar value.

Legend:
[1] = target: Neuronal acetylcholine receptor subunit alpha-7 (Rattus norvegicus, UniProt Q05941); assay: Displacement of [3H]MLA from rat alpha-7 nAChR/mouse 5HT3A chimera expressed in human tsA-201 cells
[2] = target: T1, Neuronal acetylcholine receptor; alpha3/beta4 (Rattus norvegicus, UniProt P04757+P12392); assay: Agonist activity at rat alpha-3-beta-4 nAChR expressed in HEK293 cells by FMP assay; format: functional, cell-based; conditions: for pEC50: read-out: EC50; for pKi: read-out: Ki; for Ki: read-out: pKi (converted)
How it was run: (§1)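 Stable HEK293 line; cells plated 16-24 h, washed, then loaded 30 min at 37 °C with FMP dye in Krebs buffer pH 7.4. Concentration-response curves used maximal responses, fitted to a Hill equation for EC50 and Rmax. Run in duplicate, at least three times.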

[3] = target: T1, Neuronal acetylcholine receptor; alpha3/beta4; assay: Displacement of [3H]epibatidine from rat recombinant alpha-3-beta-4 nAChR expressed in HEK293 cells; format: cell-based
[4] = target: Neuronal acetylcholine receptor; alpha4/beta2 (Rattus norvegicus, UniProt P09483+P12390); assay: Displacement of [3H]epibatidine from rat recombinant alpha4beta2 nAChR expressed in HEK293 cells; format: cell-based
[5] = target: Neuronal acetylcholine receptor; alpha4/beta4 (Rattus norvegicus, UniProt P09483+P12392); assay: Displacement of [3H]epibatidine from rat recombinant alpha-4-beta-4 nAChR expressed in HEK293 cells; format: cell-based
[6] = target: Neuronal acetylcholine receptor; alpha3/beta4 (Rattus norvegicus) (UniProt P04757+P12392); assay: Agonist activity at rat alpha-3-beta-4 nAChR expressed in HEK293 cells by FMP assay relative to acetylcholine; format: functional, cell-based
How it was run: as §1, with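 “7.4. Fluorescence (ex 530/em 560 nm) was read before and up to 1 min after agonist addition.” for “7.4.”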

[7] = target: T2, Neuronal acetylcholine receptor; alpha3/beta4 (Homo sapiens, UniProt P30926+P32297); assay: Agonist activity at human alpha-3-beta-4 nAChR expressed in Xenopus oocytes by two-electrode voltage clamp technique; format: functional, cell-based, Oocyte; conditions: for pEC50: read-out: EC50; for EC50: read-out: pEC50 (converted)
How it was run: (§2)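 Defolliculated Xenopus oocytes received 40-50 ng total cRNA of human α7, α3+β4 (1:1) or α4+β2 and were kept at 17 °C. Two-electrode clamp at -60 mV used 3 M KCl electrodes in Oocyte Ringer's pH 7.4, with 12 s agonist pulses 5 min apart at 2.5 mL/min. Peak current was normalized to saturating ACh in the same oocyte (10 mM α7; 1 mM α3β4, α4β2).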

[8] = target: T3, Neuronal acetylcholine receptor; alpha4/beta2 (Homo sapiens, UniProt P17787+P43681); assay: Agonist activity at human alpha-4-beta-2 nAChR expressed in Xenopus oocytes by two-electrode voltage clamp technique; format: functional, cell-based, Oocyte; how it was run: as §2
[9] = target: T2, Neuronal acetylcholine receptor; alpha3/beta4; assay: Agonist activity at human alpha3beta4 nAChR expressed in Xenopus oocytes by two-electrode voltage clamp technique at 320 uM relative to acetylcholine; format: functional, cell-based; conditions: Oocyte; how it was run: as §2
[10] = target: T3, Neuronal acetylcholine receptor; alpha4/beta2; assay: Agonist activity at human alpha-4-beta-2 nAChR expressed in Xenopus oocytes by two-electrode voltage clamp technique relative to acetylcholine; format: functional, cell-based; conditions: Oocyte; how it was run: as §2
[11] = target: T4, Neuronal acetylcholine receptor subunit alpha-7 (Homo sapiens, UniProt P36544); assay: Agonist activity at human alpha-7 nAChR expressed in Xenopus oocytes by two-electrode voltage clamp technique at 320 uM relative to acetylcholine; format: functional, cell-based; conditions: Oocyte; how it was run: as §2
[12] = target: T4, Neuronal acetylcholine receptor subunit alpha-7; assay: Agonist activity at human alpha-7 nAChR expressed in Xenopus oocytes by two-electrode voltage clamp technique; format: functional, cell-based, Oocyte; how it was run: as §2

T4 sequence (P36544 whole entry): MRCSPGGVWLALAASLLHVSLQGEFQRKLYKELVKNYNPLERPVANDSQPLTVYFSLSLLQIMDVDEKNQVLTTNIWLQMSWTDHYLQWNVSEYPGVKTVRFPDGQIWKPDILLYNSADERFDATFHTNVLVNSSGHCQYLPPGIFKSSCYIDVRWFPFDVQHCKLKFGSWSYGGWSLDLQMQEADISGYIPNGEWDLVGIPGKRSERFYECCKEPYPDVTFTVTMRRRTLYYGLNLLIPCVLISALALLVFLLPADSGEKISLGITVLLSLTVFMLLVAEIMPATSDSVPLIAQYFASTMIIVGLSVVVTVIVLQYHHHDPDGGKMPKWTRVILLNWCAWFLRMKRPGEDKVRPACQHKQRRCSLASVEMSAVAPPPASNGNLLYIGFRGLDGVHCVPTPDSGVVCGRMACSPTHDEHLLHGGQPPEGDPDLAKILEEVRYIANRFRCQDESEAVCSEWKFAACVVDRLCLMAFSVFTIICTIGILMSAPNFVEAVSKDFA
Chain of Neuronal acetylcholine receptor subunit alpha-7 (Rattus norvegicus, UniProt Q05941) (Q05941 23-502 limits assumed): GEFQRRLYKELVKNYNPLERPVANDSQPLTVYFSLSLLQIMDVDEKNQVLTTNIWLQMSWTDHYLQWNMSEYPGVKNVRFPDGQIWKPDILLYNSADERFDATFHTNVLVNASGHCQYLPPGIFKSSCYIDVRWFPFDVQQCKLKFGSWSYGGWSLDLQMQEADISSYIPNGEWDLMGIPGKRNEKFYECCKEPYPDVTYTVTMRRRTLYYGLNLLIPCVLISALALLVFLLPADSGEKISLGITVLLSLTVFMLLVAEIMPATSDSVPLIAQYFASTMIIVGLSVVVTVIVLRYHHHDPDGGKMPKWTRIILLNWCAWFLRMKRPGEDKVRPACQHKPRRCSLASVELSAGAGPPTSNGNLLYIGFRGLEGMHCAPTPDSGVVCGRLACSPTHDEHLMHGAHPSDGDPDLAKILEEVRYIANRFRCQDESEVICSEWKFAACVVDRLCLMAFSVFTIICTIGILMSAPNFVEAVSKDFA
T2 sequence (P30926 whole entry): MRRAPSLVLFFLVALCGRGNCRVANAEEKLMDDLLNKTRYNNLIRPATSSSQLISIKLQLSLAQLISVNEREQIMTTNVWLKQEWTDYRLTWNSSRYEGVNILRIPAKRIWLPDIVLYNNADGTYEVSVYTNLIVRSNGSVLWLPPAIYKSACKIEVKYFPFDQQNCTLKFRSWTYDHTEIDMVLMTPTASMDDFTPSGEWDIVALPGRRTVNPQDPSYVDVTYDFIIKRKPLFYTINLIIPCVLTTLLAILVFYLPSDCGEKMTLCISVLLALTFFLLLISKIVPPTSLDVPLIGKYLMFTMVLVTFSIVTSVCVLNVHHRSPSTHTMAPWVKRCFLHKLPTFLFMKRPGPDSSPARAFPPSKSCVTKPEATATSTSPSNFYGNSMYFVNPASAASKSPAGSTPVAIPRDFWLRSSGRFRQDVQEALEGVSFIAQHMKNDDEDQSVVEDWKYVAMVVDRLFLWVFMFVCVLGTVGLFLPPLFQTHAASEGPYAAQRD
T2 sequence (P32297 whole entry): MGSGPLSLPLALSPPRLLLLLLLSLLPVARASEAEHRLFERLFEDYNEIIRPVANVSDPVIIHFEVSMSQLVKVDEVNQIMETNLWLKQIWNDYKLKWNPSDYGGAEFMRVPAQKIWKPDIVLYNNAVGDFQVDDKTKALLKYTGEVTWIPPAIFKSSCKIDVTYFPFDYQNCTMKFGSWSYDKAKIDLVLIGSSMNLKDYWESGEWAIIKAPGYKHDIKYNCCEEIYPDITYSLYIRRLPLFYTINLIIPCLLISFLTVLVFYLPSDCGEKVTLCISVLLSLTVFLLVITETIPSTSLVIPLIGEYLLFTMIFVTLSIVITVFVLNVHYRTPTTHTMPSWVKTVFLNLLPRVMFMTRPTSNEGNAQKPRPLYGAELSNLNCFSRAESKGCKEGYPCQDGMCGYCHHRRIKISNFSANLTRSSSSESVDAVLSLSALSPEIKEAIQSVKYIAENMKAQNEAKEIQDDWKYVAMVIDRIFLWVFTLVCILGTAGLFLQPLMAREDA
Chain of Neuronal acetylcholine receptor; alpha4/beta4 (P09483 whole entry): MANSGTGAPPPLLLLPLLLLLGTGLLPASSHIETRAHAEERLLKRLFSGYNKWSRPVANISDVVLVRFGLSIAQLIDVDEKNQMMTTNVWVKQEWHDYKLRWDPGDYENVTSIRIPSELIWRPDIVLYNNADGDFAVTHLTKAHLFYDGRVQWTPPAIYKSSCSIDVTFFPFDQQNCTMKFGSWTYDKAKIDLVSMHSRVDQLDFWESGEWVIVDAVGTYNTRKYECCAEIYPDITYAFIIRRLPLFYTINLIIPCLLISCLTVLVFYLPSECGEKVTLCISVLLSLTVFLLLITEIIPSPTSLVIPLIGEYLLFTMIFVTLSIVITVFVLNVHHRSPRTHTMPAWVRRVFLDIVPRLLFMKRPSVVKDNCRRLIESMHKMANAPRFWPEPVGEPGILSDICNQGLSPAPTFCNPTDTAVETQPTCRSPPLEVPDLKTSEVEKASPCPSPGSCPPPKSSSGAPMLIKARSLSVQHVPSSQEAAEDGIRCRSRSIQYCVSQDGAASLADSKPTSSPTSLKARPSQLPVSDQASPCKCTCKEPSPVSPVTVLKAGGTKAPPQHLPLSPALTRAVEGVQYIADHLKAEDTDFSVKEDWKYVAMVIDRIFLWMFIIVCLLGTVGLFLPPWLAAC
Chain of Neuronal acetylcholine receptor; alpha4/beta4 (P12392 whole entry): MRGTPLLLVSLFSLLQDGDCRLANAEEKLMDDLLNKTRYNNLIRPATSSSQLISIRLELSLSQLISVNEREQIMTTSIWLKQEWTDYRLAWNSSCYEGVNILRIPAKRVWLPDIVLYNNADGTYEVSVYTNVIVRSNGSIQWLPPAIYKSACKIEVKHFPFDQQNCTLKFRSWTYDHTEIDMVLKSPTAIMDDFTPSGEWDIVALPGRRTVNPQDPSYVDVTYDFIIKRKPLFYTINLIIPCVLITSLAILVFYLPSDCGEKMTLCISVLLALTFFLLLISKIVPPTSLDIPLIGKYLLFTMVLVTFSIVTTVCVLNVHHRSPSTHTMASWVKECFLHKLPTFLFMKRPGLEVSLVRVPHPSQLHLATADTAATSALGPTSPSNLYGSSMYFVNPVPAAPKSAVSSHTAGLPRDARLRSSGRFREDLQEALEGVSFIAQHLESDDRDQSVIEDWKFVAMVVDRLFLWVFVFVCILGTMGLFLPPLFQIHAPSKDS
Chain of Neuronal acetylcholine receptor; alpha4/beta2 (Rattus norvegicus, UniProt P09483+P12390) (P09483 whole entry): as the sequence (P09483 whole entry) above
Chain of Neuronal acetylcholine receptor; alpha4/beta2 (Rattus norvegicus, UniProt P09483+P12390) (P12390 whole entry): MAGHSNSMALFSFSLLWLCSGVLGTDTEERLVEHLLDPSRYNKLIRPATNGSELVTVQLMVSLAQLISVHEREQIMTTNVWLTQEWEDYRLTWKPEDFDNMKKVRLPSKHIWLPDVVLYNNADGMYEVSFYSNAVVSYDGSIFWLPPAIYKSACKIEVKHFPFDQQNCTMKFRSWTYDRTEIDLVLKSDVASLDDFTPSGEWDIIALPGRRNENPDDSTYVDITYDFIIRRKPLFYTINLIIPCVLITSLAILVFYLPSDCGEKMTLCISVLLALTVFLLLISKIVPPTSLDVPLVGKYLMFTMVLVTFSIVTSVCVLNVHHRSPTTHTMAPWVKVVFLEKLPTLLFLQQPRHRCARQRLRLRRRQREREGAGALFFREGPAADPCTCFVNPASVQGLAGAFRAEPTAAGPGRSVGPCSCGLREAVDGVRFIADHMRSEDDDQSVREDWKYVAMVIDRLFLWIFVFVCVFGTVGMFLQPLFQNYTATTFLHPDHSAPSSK
T1 sequence (P04757 whole entry): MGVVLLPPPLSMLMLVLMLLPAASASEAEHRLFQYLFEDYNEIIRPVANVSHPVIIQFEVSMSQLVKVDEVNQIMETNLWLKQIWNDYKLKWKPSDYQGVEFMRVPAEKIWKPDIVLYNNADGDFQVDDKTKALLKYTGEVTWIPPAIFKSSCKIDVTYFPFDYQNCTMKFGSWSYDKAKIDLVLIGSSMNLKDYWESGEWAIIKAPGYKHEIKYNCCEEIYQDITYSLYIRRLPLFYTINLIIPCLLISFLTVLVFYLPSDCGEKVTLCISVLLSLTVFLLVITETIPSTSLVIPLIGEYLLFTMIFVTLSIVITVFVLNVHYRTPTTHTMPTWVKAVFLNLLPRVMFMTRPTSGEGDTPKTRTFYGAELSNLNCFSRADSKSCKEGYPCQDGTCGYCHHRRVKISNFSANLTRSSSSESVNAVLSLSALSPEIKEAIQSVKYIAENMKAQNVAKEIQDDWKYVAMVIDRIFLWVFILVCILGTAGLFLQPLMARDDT
T1 sequence (P12392 whole entry): as the sequence (P12392 whole entry) above

SMILES | pKi [1] | EC50 ([2]; read-out: pEC50 (converted)) [µM] | pKi [3] | pKi [4] | pKi [5] | Activity [6] [%] | pEC50 [2] | pKi [2] | Ki [2] [µM] | pEC50 [7] | EC50 [7] [µM] | pEC50 [8] | Activity [9] [%] | Activity [10] [%] | Activity [11] [%] | pEC50 ([12]; read-out: EC50) | EC50 ([12]; read-out: pEC50 (converted)) [µM]
CC(CCOC(=O)C1CC1)N(C)C (configuration not stated) | 3.55 | 7.94 | 5.38 | 8.42 | 6.59 | 105 | – | – | – | – | – | – | – | – | – | – | –
CC(CCOC(=O)c1ccccc1)N(C)C (configuration not stated) | 3.72 | – | 4.00 | 6.49 | 5.00 | – | – | – | – | – | – | – | – | – | – | – | –
CC(C)C(=O)OCCC(C)N(C)C (configuration not stated) | < 3.00 | – | 5.07 | 7.52 | 6.12 | 100 | 4.62 | – | – | – | – | – | – | – | – | – | –
CC(CCOC(=O)N1CCCCC1)N(C)C (configuration not stated) | – | – | 5.59 | 7.04 | 6.46 | – | – | – | – | – | – | – | – | – | – | – | –
CC(CCOC(=O)N(C)C)N(C)C (configuration not stated) | < 3.00 | – | 6.38 | 7.70 | 6.82 | 105 | – | 8.11 | 7.94 | – | – | – | – | – | – | – | –
CC(CCOC(=O)N1CC(C)(C)C1)N(C)C (configuration not stated) | – | – | 3.52 | 7.24 | 6.14 | 43 | – | 6.52 | 316 | – | – | – | – | – | – | – | –
CC(CCOC(=O)N1CCC1)N(C)C (configuration not stated) | – | – | 4.96 | 8.29 | 6.72 | 106 | – | 7.64 | 25.1 | < 3.49 | > 316 | 5.15 | 23 | 66 | – | – | –
CC(CCOC(=O)N1CCC1(C)C)N(C)C (configuration not stated) | – | – | 4.60 | 6.68 | 5.49 | 90 | – | 7.29 | 50.1 | – | – | – | – | – | – | – | –
CC(CCOC(=O)N1CC(F)(F)C1)N(C)C (configuration not stated) | – | – | – | 7.24 | 5.80 | 75 | – | – | – | – | – | – | – | – | – | – | –
CC1CN(C(=O)OCC[C@@H](C)N(C)C)C1 | – | – | 4.72 | 9.04 | 6.74 | – | – | – | – | – | – | – | – | – | – | – | –
CC(CCOC(=O)n1cccc1)N(C)C (configuration not stated) | < 3.00 | – | 4.00 | 6.51 | 4.96 | 27 | – | 7.00 | 316 | – | – | – | – | – | – | – | –
CC(CCOC(=O)N1CCCC1)N(C)C (configuration not stated) | – | – | 4.60 | 6.68 | 5.66 | – | – | – | – | – | – | – | – | – | – | – | –
CC(CCOC(=O)C1CCC1)N(C)C (configuration not stated) | 3.54 | – | 5.46 | 7.00 | 6.34 | 85 | 5.07 | – | – | – | – | – | – | – | – | – | –
CC1CN(C(=O)OCCC(C)N(C)C)C1 (configuration not stated) | < 3.00 | – | 4.64 | 8.68 | 6.59 | 91 | – | 7.32 | 50.1 | < 3.49 | > 316 | 4.07 | 12 | 9.5 | 0.9 | < 3.49 | > 316
CC(CCOC(=O)N1CCC1C)N(C)C (configuration not stated) | < 3.00 | – | 5.60 | 7.82 | 6.64 | 89 | – | 8.27 | 5.01 | – | – | – | – | – | – | – | –
CC(=O)OCCC(C)N(C)C (configuration not stated) | < 3.00 | – | 5.39 | 7.19 | 6.43 | 97 | 4.64 | – | – | – | – | – | – | – | – | – | –
CC1CN(C(=O)OCC[C@H](C)N(C)C)C1 | – | – | 4.00 | 7.24 | 5.15 | – | – | – | – | – | – | – | – | – | – | – | –
